Measurements as given in ChEMBL document CHEMBL4689842, “EUbOPEN Chemogenomics Library wave 1” (2021).

Tests used:
[1] = test system: U2OS; experiment: Multiplex assay against U2OS; format: toxicity, cell-based; conditions: human
Outline: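 Cells were classed with CellPathfinder machine-learning gating, first as Hoechst high-intensity objects or normal cells, then (normal cells) as healthy, pyknosed or fragmented nuclei, and finally (pyknosed cells) as mitotic or apoptotic. Staining of live cells at seeding used Hoechst33342, BioTracker Green Microtubule Cytoskeleton Dye, MitoTracker Red and Annexin V Alexa Fluor 680, with imaging on a CQ1 microscope at 37°C and 5% CO2 after compound addition. Tubulin, mitochondrial-mass and membrane-permeability phenotypes are per cents of healthy-nucleus cells.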

[2] = test system: U2OS; experiment: Incucyte cell viability with U2OS; format: toxicity, cell-based; conditions: human, 10 µM, compound concentration 10 uM; note: filed as whole numbers so only -1 and 0 and 1 occur
[3] = 24 h, 10 µM, compound concentration 10 uM, replicate 1
[4] = 24 h, 10 µM, compound concentration 10 uM, replicate 2
[5] = 48 h, 1 µM, compound concentration 1 uM, replicate 1
[6] = 48 h, 1 µM, compound concentration 1 uM, replicate 2
[7] = 48 h, 10 µM, compound concentration 10 uM, replicate 1
[8] = 48 h, 10 µM, compound concentration 10 uM, replicate 2

`COc1ccc(NS(=O)(=O)c2sc3ccc(Cl)cc3c2C)cc1N1CCNCC1.Cl` was tested, and the “Population Healthy Nuclei (%)” value [1, 3] was 51%, the “Population Hoechst High Intensity Objects (%)” value [1, 3] was 7% and the “Population Membrane Permeable-Phenotype (%)” value [1, 3] was 35%. For the same compound, the “Population Mitochondria Different-Phenotype (%)” value [1, 3] was 98%, the “Population Mitotic Cells (%)” value [1, 3] was 38% and the “Population Normal (%)” value [1, 3] was 92%. The “Population Pyknosed Nuclei (%)” value [1, 3] was 31%, the “Population Tubulin-Different-Phenotype (%)” value [1, 3] was 95% and the “Total Cell Count” value [1, 3] was 200. The “Population Apoptotic (%)” value [1, 4] was 68%, the “Population Fragmented Nuclei (%)” value [1, 4] was 16% and the “Population Healthy Nuclei (%)” value [1, 4] was 47%. For the same compound, the “Population Hoechst High Intensity Objects (%)” value [1, 4] was 2%, the “Population Membrane Permeable-Phenotype (%)” value [1, 4] was 55% and the “Population Mitochondria Different-Phenotype (%)” value [1, 4] was 97%. For the same compound, the “Population Mitotic Cells (%)” value [1, 4] was 32%, the “Population Normal (%)” value [1, 4] was 97% and the “Population Pyknosed Nuclei (%)” value [1, 4] was 35%. For the same compound, the “Population Tubulin-Different-Phenotype (%)” value [1, 4] was 91%, the “Total Cell Count” value [1, 4] was 51 and the “Population Apoptotic (%)” value [1, 5] was 36%. For the same compound, the “Population Fragmented Nuclei (%)” value [1, 5] was 8%, the “Population Healthy Nuclei (%)” value [1, 5] was 82% and the “Population Hoechst High Intensity Objects (%)” value [1, 5] was 3%. For the same compound, the “Population Membrane Permeable-Phenotype (%)” value [1, 5] was 3%, the “Population Mitochondria Different-Phenotype (%)” value [1, 5] was 8% and the “Population Mitotic Cells (%)” value [1, 5] was 64%. The “Population Pyknosed Nuclei (%)” value [1, 5] was 9%, the “Population Tubulin-Different-Phenotype (%)” value [1, 5] was 6% and the “Total Cell Count” value [1, 5] was 178. The “Population Apoptotic (%)” value [1, 6] was 22%, the “Population Fragmented Nuclei (%)” value [1, 6] was 13% and the “Population Healthy Nuclei (%)” value [1, 6] was 73%. For the same compound, the “Population Hoechst High Intensity Objects (%)” value [1, 6] was 4%, the “Population Membrane Permeable-Phenotype (%)” value [1, 6] was 7% and the “Population Mitochondria Different-Phenotype (%)” value [1, 6] was 20%. For the same compound, the “Population Mitotic Cells (%)” value [1, 6] was 77%, the “Population Normal (%)” value [1, 6] was 96% and the “Population Pyknosed Nuclei (%)” value [1, 6] was 12%. For the same compound, the “Population Tubulin-Different-Phenotype (%)” value [1, 6] was 11%, the “Total Cell Count” value [1, 6] was 73 and the “Population Apoptotic (%)” value [1, 7] was 73%. The “Population Fragmented Nuclei (%)” value [1, 7] was 20%, the “Population Healthy Nuclei (%)” value [1, 7] was 37% and the “Population Hoechst High Intensity Objects (%)” value [1, 7] was 12%. For the same compound, the “Population Membrane Permeable-Phenotype (%)” value [1, 7] was 46%, the “Population Mitochondria Different-Phenotype (%)” value [1, 7] was 94% and the “Population Mitotic Cells (%)” value [1, 7] was 26%. For the same compound, the “Population Normal (%)” value [1, 7] was 87%, the “Population Pyknosed Nuclei (%)” value [1, 7] was 41% and the “Population Tubulin-Different-Phenotype (%)” value [1, 7] was 98%. The “Total Cell Count” value [1, 7] was 281, the “Population Apoptotic (%)” value [1, 8] was 68% and the “Population Fragmented Nuclei (%)” value [1, 8] was 17%. For the same compound, the “Population Healthy Nuclei (%)” value [1, 8] was 56%, the “Population Hoechst High Intensity Objects (%)” value [1, 8] was 6% and the “Population Membrane Permeable-Phenotype (%)” value [1, 8] was 56%. The “Population Mitochondria Different-Phenotype (%)” value [1, 8] was 93%, the “Population Mitotic Cells (%)” value [1, 8] was 31% and the “Population Normal (%)” value [1, 8] was 93%. For the same compound, the “Population Pyknosed Nuclei (%)” value [1, 8] was 26%, the “Population Tubulin-Different-Phenotype (%)” value [1, 8] was 82% and the “Total Cell Count” value [1, 8] was 75. The “Growth Rate” value ([2]; 6 h, replicate number 1, timepoint 6 hours) was 0, the “Growth Rate” value ([2]; 12 h, replicate number 1, timepoint 12 hours) was 0 and the “Growth Rate” value ([2]; 18 h, replicate number 1, timepoint 18 hours) was 0. The “Growth Rate” value ([2]; 24 h, replicate number 1, timepoint 24 hours) was 0.
